The record followed here is ChEMBL document CHEMBL1149788, “Synthesis and biochemical evaluation of guanidino-alkyl-ribitol derivatives as nucleoside hydrolase inhibitors” (Eur J Med Chem, 2008).

The structures appear in SMILES notation.

The target in one assay is T1, IAG-nucleoside hydrolase (Trypanosoma vivax, UniProt Q9GPQ4).
T1 sequence (Q9GPQ4 whole entry): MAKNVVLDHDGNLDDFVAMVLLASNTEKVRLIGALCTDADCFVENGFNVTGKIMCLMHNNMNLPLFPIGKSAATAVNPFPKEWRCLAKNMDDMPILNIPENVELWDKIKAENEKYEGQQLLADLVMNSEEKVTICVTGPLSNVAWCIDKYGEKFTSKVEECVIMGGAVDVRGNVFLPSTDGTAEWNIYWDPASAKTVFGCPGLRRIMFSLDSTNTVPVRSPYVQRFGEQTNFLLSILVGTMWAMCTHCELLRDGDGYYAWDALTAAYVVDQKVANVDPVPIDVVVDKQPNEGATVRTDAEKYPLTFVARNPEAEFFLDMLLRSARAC
In words: Inhibition of Trypanosoma vivax IAG-nucleoside hydrolase expressed in Escherichia coli WK6. A digest of the protocol:
(§1)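 His6-tagged enzyme purified by Ni-NTA then Superdex-200 gel filtration; concentration per monomer from ε280 47752 M⁻¹ cm⁻¹. Initial rates of hydrolysis of fixed p-nitrophenyl-β-D-ribofuranoside at ≥5 inhibitor concentrations, 50 mM phosphate pH 7.0, 35 °C. p-Nitrophenolate release read at 400 nm (ε 12 mM⁻¹ cm⁻¹). Ki from competitive-inhibition fit via Dixon plot (1/vi vs I).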

Assay [1] deals with T2, IAG-nucleoside hydrolase (Trypanosoma vivax) (UniProt Q9GPQ4).
T2 sequence (whole entry): T1 sequence (Q9GPQ4 whole entry)
In words: Binding affinity to Trypanosoma vivax IAG-nucleoside hydrolase. A digest of the protocol: as §1

Regarding `N=C(N)c1ccc(CN2C[C@H](O)[C@H](O)[C@H]2CO)cc1`, on IAG-nucleoside hydrolase, the Ki (in general, the dissociation constant of the complex between target and ligand, obtained from inhibition or displacement) came out at 6.7 µM.
The compound `OC[C@H]1NC[C@H](O)[C@@H]1O` [IMINORIBITOL] returned a Ki on IAG-nucleoside hydrolase of 6.1 µM.
As to `NC(N)=NC[C@@H]1O[C@H](CO)[C@@H](O)[C@H]1O`, affinity on IAG-nucleoside hydrolase was put at a Ki of 545 µM.
For `C[N+](C)(C)C[C@@H]1O[C@H](CO)[C@@H](O)[C@H]1O`, the Ki at IAG-nucleoside hydrolase was determined as 1280 µM.
`N=C(N)NCCCN1C[C@H](O)[C@H](O)[C@H]1CO` returned a Ki at IAG-nucleoside hydrolase of 40 µM.
In assay [1], `O[C@@H]1[C@H](O)[C@H](O)CO[C@H]1O` showed an Activity of 148 mM.
For `OCC1[C@@H](O)[C@@H](O)CN1Cc1ccccc1` (single isomer, unassigned), the Ki at IAG-nucleoside hydrolase is 59 µM.
Compound `NC(N)=NCCC[C@@H]1O[C@H](CO)[C@@H](O)[C@H]1O` came in with a Ki at IAG-nucleoside hydrolase of 677 µM.
Compound `N=C(N)NCC[C@@H]1N[C@H](CO)[C@@H](O)[C@H]1O` displayed a Ki at IAG-nucleoside hydrolase of 18 µM.
`NC(N)=NCCN1C[C@H](O)[C@H](O)[C@H]1CO` gave a Ki at IAG-nucleoside hydrolase of 286 µM.
For `NC(=O)[C@@H]1O[C@H](CO)[C@H](O)[C@@H]1O`, the affinity on IAG-nucleoside hydrolase corresponds to a Ki of 4500 µM.
Still for that read-out and setting: the figure for `CC(C[C@@H]1O[C@H](CO)[C@@H](O)[C@H]1O)N=C(N)N` (some centres undefined) is 685 µM; for `N=C(N)Nc1ccc(CN2C[C@H](O)[C@H](O)[C@H]2CO)cc1` it is 7 µM.
On the same count and under the same terms, the figure for `NC(N)=NCC[C@@H]1O[C@H](CO)[C@@H](O)[C@H]1O` is 309 µM.
